Assay [1] relates to male NMRI mice. As to the kind of experiment: Acetic acid-induced writhing test. In kind it is in vivo. Conditions: for Response (n) Mean ± SD: number of writhing responses during 30 min, eight mice; for ED50: Mus musculus, ip, read-out: Estimated ED50 (mg/kg) (95% Confidence Interval).
The test system of assay [2] is MCF-7 breast cancer cell line. Put plainly: MTT cytotoxicity assay. In kind it is cell-based. Conditions: Homo sapiens, MCF7, 72 h, read-out: % Inhibition (10 µM). The method, boiled down:
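MCF-7 cells from IBRC seeded in RPMI1640 at 37 °C, 5% CO2, high humidity. After one day, medium replaced with medium containing test compound; celecoxib as reference, plain medium as control. Incubated 72 h, then MTT added for 4 h at 37 °C. Supernatant removed, cells exposed to DMSO 20 min at 37 °C, absorbance read at 570 nm.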

Assay [3] has as its target T1, Ovine COX-1 (Ovis aries, UniProt P05979).
T1 sequence (P05979 25-600): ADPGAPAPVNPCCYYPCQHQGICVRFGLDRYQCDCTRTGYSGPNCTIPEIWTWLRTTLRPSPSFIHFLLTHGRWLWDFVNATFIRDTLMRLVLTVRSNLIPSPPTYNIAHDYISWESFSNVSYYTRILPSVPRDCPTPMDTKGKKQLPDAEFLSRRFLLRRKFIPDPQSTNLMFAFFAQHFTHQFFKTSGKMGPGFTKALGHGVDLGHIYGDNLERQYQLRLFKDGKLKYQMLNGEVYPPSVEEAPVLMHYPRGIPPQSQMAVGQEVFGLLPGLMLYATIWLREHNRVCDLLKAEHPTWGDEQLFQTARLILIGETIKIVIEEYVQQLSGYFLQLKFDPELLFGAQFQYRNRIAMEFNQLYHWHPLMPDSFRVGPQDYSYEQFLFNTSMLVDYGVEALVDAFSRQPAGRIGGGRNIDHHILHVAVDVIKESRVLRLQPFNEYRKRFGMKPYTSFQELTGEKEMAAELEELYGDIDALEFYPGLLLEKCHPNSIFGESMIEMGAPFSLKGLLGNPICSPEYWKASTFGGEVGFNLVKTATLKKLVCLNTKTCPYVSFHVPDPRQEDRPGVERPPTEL
Put plainly: COX-1 enzyme inhibition assay. Format: biochemical.

Assay [4] deals with T2, Human recombinant COX-2 (Homo sapiens, UniProt P35354).
T2 sequence (P35354 18-604): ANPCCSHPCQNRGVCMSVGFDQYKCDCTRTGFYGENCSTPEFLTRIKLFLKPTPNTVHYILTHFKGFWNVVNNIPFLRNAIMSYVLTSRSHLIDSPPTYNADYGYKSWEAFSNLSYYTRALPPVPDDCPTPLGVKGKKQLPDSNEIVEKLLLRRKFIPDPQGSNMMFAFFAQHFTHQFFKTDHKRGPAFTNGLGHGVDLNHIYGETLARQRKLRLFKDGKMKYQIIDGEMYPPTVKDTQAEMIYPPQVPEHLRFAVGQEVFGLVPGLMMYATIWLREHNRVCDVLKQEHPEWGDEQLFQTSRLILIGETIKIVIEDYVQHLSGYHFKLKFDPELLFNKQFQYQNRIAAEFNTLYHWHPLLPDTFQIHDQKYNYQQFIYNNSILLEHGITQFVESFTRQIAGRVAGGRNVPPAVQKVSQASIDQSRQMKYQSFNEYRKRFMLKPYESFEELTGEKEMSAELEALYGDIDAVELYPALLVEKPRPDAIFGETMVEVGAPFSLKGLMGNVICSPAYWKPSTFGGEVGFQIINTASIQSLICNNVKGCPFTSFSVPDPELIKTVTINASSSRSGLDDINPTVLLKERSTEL
As to the kind of experiment: biochemical. The note with it: for Selectivity Index (SI): COX-1 vs COX-2.

Here are results for nine molecules from article PMC9870662 (Medicinal Chemistry Research, 2023).

`Cc1ccc(-c2cc(C(F)(F)F)nn2-c2ccc(S(N)(=O)=O)cc2)cc1` [Celecoxib, reference compound]: the “Response (n) Mean ± SD” value turned out to be 33.62 ± 1.79 in assay [1] (10 mg/kg i.p.), 26.37 ± 2.86 in assay [1] (20 mg/kg i.p.), 13.75 ± 2.72 in assay [1] (40 mg/kg i.p.) and 7.37 ± 2.39 in assay [1] (80 mg/kg i.p.). Moreover, the ED50 in assay [1] was 20.2 mg/kg. For the same molecule, the inhibition at 10 µM in assay [2] was 75.8%.
As for `CS(=O)(=O)c1ccc(-c2cc(-c3ccccc3)n3c(n2)nc2ccccc23)cc1` [Compound 5a, 2-(4-(Methylsulfonyl)phenyl)-4-phenylbenzo[4,5]imidazo[1,2-a]pyrimidine], the “Response (n) Mean ± SD” value in assay [1] (5 mg/kg i.p.) amounted to 25 ± 1.58; in assay [1] (10 mg/kg i.p.), 20.75 ± 3.07; in assay [1] (20 mg/kg i.p.), 17.25 ± 2.95; in assay [1] (40 mg/kg i.p.), 12.63 ± 2.64; in assay [1] (80 mg/kg i.p.), 10.00 ± 1.50. Besides, the ED50 in assay [1] is 8.65 mg/kg. In addition, the inhibition at 10 µM in assay [2] came out at 53.3%. The IC50 is 6.1 µM in assay [3] and 0.05 µM in assay [4]. Further, the “Selectivity Index (SI)” value in assay [4] is recorded as 122.
Take `Cc1ccccc1-c1cc(-c2ccc(S(C)(=O)=O)cc2)nc2nc3ccccc3n12` [Compound 5b, 2-(4-(Methylsulfonyl)phenyl)-4-(o-tolyl)benzo[4,5]imidazo[1,2-a]pyrimidine]: the inhibition at 10 µM in assay [2] turned out to be 76.9%. Further, the half-inhibitory concentration (IC50) in assay [3] is 48.3 µM; in assay [4], > 100 µM.
In the case of `Cc1cccc(-c2cc(-c3ccc(S(C)(=O)=O)cc3)nc3nc4ccccc4n23)c1` [Compound 5c, 2-(4-(Methylsulfonyl)phenyl)-4-(m-tolyl)benzo[4,5]imidazo[1,2-a]pyrimidine], the inhibition at 10 µM in assay [2] is 76%. For the same molecule, the IC50 was 24 µM in assay [3] and > 100 µM in assay [4].
On to `Cc1ccc(-c2cc(-c3ccc(S(C)(=O)=O)cc3)nc3nc4ccccc4n23)cc1` [Compound 5d, 2-(4-(Methylsulfonyl)phenyl)-4-(p-tolyl)benzo[4,5]imidazo[1,2-a]pyrimidine], for which the “Response (n) Mean ± SD” value in assay [1] (5 mg/kg i.p.) is on record as 18.63 ± 5.87; in assay [1] (10 mg/kg i.p.), 17.88 ± 4.28; in assay [1] (20 mg/kg i.p.), 14.75 ± 4.47; in assay [1] (40 mg/kg i.p.), 13.25 ± 2.59; in assay [1] (80 mg/kg i.p.) it was 10.25 ± 2.73. In assay [1], the ED50 is 5.75 mg/kg. In assay [2], the inhibition at 10 µM turned out to be 78.2%. Moreover, the results for the IC50 in assay [3] and in assay [4] were 40.8 µM and 0.68 µM, respectively. Besides, the “Selectivity Index (SI)” value in assay [4] was found to be 60.
Consider `COc1cccc(-c2cc(-c3ccc(S(C)(=O)=O)cc3)nc3nc4ccccc4n23)c1` [Compound 5f, 4-(3-Methoxyphenyl)-2-(4-(methylsulfonyl)phenyl)benzo[4,5]imidazo[1,2-a]pyrimidine], for which the inhibition at 10 µM in assay [2] is 75.4%. In addition, the IC50 in assay [3] and in assay [4] was > 100 µM each time.
Regarding `COc1ccc(-c2cc(-c3ccc(S(C)(=O)=O)cc3)nc3nc4ccccc4n23)cc1OC` [Compound 5h, 4-(3,4-Dimethoxyphenyl)-2-(4-(methylsulfonyl)phenyl)benzo[4,5]imidazo[1,2-a]pyrimidine], the inhibition at 10 µM in assay [2] worked out at 79.3%. Besides, the IC50 in assay [3] was 13.9 µM; in assay [4], > 100 µM.
As to `CS(=O)(=O)c1ccc(-c2cc(-c3ccccc3Cl)n3c(n2)nc2ccccc23)cc1` [Compound 5m, 4-(2-Chlorophenyl)-2-(4-(methylsulfonyl)phenyl)benzo[4,5]imidazo[1,2-a]pyrimidine], in assay [2], the inhibition at 10 µM was 51.3%. For the same molecule, the IC50 in assay [3] was 15.2 µM; in assay [4] it was > 100 µM.
With `CS(=O)(=O)c1ccc(-c2cc(-c3ccc(Cl)cc3)n3c(n2)nc2ccccc23)cc1` [Compound 5o, 4-(4-Chlorophenyl)-2-(4-(methylsulfonyl)phenyl)benzo[4,5]imidazo[1,2-a]pyrimidine], in assay [2], the inhibition at 10 µM stood at 72.3%. Also, the IC50 in assay [3] was 17.8 µM; in assay [4], > 100 µM.
